Screening data as filed in PubChem BioAssay.
Mcl1 Bid PPI – Mcl-1/Bid interaction inhibition | inhibition, % at 21.7 µM | 220,000 tested, 0.97% active | AID 1021 | TR-FRET Mcl-1/Bid-Dy647 peptide binding, 1536-well | Q07820;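 active means compounds that cut the binding signal by more than half at the single screening dose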;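 further: His-tagged Mcl-1 with europium anti-His antibody binding Bid BH3 peptide; 0% = Mcl-1 plus peptide wells and 100% = peptide-only wells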
Target sequence (Q07820 whole entry, looked up): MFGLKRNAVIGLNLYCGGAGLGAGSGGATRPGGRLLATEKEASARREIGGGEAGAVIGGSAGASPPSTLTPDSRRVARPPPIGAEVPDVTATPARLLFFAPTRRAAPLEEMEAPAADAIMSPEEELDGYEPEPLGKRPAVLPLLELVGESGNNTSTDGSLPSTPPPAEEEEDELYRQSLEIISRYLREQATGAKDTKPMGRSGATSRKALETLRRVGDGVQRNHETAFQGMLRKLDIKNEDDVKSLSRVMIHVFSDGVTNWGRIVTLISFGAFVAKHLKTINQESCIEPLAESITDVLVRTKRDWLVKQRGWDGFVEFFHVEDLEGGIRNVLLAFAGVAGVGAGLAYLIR
Pemphigus Ab inh – blocks pemphigus antibody binding to human desmoglein-3 | DSG3-coupled beads, scFv-anti-DSG3-GFP binding, flow cytometry; hits give low values | binding (percent of control), % at 10 µM | 310,000 tested, 0.48% active | AID 588358;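 active means binding more than 3 SD below its plate's average and above zero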;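 further: hits lower antibody fragment binding to DSG3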
Bim-Mcl-1 – human Bim-Mcl-1 interaction inhibition; Q07820; Bead-based flow cytometry, Bim peptide-Mcl-1 binding; inhibition, % at 10 µM; 190,000 tested, 0.1% active; AID 1009; in the data active means inhibition above about 40%;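 further: 0% = no compound tracer wells and 100% = peptide blocker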
MCL1-BIM inh – disrupts human MCL1 binding to BIM-BH3 peptide | GST-MCL1 / FITC-Bim-BH3 fluorescence polarization | Q07820 | 320,000 tested, 0.68% active | inhibition, % at 10.9 µM | AID 2057;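 active means inhibition above the mean inhibition of all tested compounds plus 3 SD, set per campaign, cut at about 40% in these data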;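 further: 0% = DMSO wells and 100% = unlabeled Bim-BH3 peptide control; higher means more loss of mP so more displacement of Bim peptide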
T cell modulator – T cell immune modulators affecting CD8 T cell-vesicle binding; 2C CD8+ T cell-vesicle binding, flow cytometry; hits give low values; 330,000 tested, 0.068% active; AID 2052; response (vesicle binding), % at 7 µM;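 active means response, share of CD8 T cells binding vesicles, and their 90th percentile fluorescence all below set limits, cut at about 80% in these data, passing the limit was not always enough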;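 further: values below 100% mean blocked vesicle binding to the CD8+ T cells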
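Benchmarks: naked versus QL9-loaded vesicles / Assay system: purified 2C TCR transgenic mouse naive CD8+ T cells / Technique: high-throughput flow cytometry with anti-B7-1 and anti-CD8 staining / Timing: Cell–vesicle co-incubation 1.5 h at 37 °C, staining 20 min on ice / Read-out: percent CD8+ FL2 mean versus row control / Probe or stimulus: QL9-loaded Drosophila micro-vesicles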
Mcl1 Noxa PPI – disrupts binding of human Mcl-1 to Noxa peptide | inhibition, % at 21.7 µM | AID 1022 | Q07820 | TR-FRET Mcl-1/Noxa peptide binding, 2 h | 220,000 tested, 1.5% active;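 active means compounds that cut the protein-peptide binding signal by more than 50% relative to plate controls in a single-dose test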;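 further: His-tagged Mcl-1 with rhodamine Noxa BH3 peptide and terbium anti-His antibody; 0% = Mcl-1 plus Noxa peptide wells and 100% = peptide-only wells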
Active calls of the source: *; i = inactive; . = not tested or not shown. Sampled rows, rich in hits. Any-hit rate of the full collection: about 2.3%.

SMILES	Mcl1 Bid PPI	Pemphigus Ab inh	Bim-Mcl-1	MCL1-BIM inh	T cell modulator	Mcl1 Noxa PPI
CC(Sc1cccc[n+]1[O-])C(=O)NC1CCCCC1C (stereo not given)	.	100	.	.	518	.
O=C(C[C@H]1C/C=C\C[C@@H](Cc2ccc(F)cc2)C(=O)OC[C@@H]2CCCN2C1=O)NCCO	.	98	.	.	413	.
O=C(C1CCC1)N1CCN(S(=O)(=O)c2ccc(Br)cc2Cl)CC1	.	94	.	-1	401	.
Cc1ccc(C2=NC(=O)/C(=C/c3cc(O)c(O)c(Br)c3)S2)cc1	-4	103	1	.	.	95*
COCCCn1c(=O)/c(=C\c2ccccc2OC(C)C)s/c1=C(/C#N)C(=O)Nc1ccc(C(=O)O)cc1	-22	126	.	-18	122	63*
Cc1cccc(Cn2cnc3c(nnn3Cc3ccc(Cl)cc3)c2=O)c1	2	91	-1	-2	466	-10
Cc1cc(-c2ccc(Cl)cc2)n2nc(N)nc2n1	13	75*	-1	4	398	18
COc1ccc2c(c1OC)C(=O)N1C(C(=O)O)Cc3c([nH]c4ccccc34)C21 (stereo not given)	-2	.	-2	47*	607	7
CC(C)Cn1cc(C(=O)N2CCC(C)CC2)c2c3ccccc3n(C)c2c1=O	-1	103	1	1	313	22
Cc1ccc(OCC(=O)NNc2c3ccccc3nc3ccccc23)cc1	62*	100	1	3	227	51*
CCOC(=O)C1=C(C)N(c2ccccc2)C(=O)/C1=C\c1cccs1	-15	102	2	-6	183	9
CCCc1cc(=O)[nH]c(SCC(=O)c2c(C)[nH]c3ccccc23)n1	76*	95	.	-2	228	11
O=C1CSC(c2ccncc2)N1Cc1ccco1 (stereo not given)	-19	80*	-2	7	207	-1
N#CC(C#N)=C1C=CC=CN1/C(=C\c1ccccc1Cl)C(=O)c1ccccc1	13	100	25	43*	186	64*
CNC(=O)CN(C1CCCCC1)S(=O)(=O)c1ccc(OC)c(Cl)c1	98*	104	0	-17	325	-9
COC(=O)c1c(NC(=O)COC(=O)c2ccc(NC(=O)CC#N)cc2)sc2c1CCCCC2	19	.	0	-18	510	67*
Cc1ccc(CC(C)(O)CC(C)(O)Cc2ccc(C)cc2)cc1 (stereo not given)	.	97	.	.	.	.
CC1CN(C2CCN(C(=O)COc3ccc(Cl)cc3)CC2)CC(C)O1 (stereo not given)	57*	102	-1	-5	555	35
CC(C)(C)c1cc[n+](-c2nc([O-])sc2C=O)cc1	-8	95	-8	19	397	5
CN(c1ccccc1)c1ncnc2c1ncn2C	.	123	.	.	.	.
C#CCn1cc(Cl)cc(C(=O)Nc2ccccc2)c1=O	.	94	.	4	307	.
O=C(c1cccc(C(=O)N2CCN(c3ccccc3F)CC2)n1)N1CCN(c2ccccc2F)CC1	-17	96	0	6	112	23
COc1ccc(NC(=O)CSc2ccccc2)c(OC)c1	-7	102	4	-11	249	-6
COc1cccc(Oc2ccc(C(F)(F)F)cc2NC(=O)CN2C(=O)NC3(CCCC3)C2=O)c1	.	.	.	.	263	.
COc1ccc(C(=O)N/N=C/c2ccc(OC(=O)c3cccc4ccccc34)c([N+](=O)[O-])c2)cc1	10	98	-8	13	219	51*
SMILES	Mcl1 Bid PPI	Pemphigus Ab inh	Bim-Mcl-1	MCL1-BIM inh	T cell modulator	Mcl1 Noxa PPI
O=C(CSc1ccc2nnc(-c3cccnc3)n2n1)Nc1ccccc1F	.	99	.	.	.	.
COc1ccc(NC(=O)CSc2ccccc2)cn1	-7	103	-3	31	176	0
O=C(Nc1ccc2oc(=O)ccc2c1)c1cc2ccccc2o1	14	95	-12	1	369	-5
CNC(=O)COC(=O)c1ccc2c(c1)NC(=O)C1CCCN21 (stereo not given)	.	.	.	10	i	.
Cc1c(C(=O)O)cccc1-c1ccc(/C=C2\SC(=O)NC2=O)o1	.	102	.	9	194	.
COc1ccc(-c2noc(CCC(=O)NC3CCCCCC3)n2)cc1OC	.	83*	.	.	.	.
Cc1ccc(NC(=O)Nc2nnc(Cc3ccc([N+](=O)[O-])cc3)s2)cc1	51*	69	-5	1	243	-8
COCCN(C(=O)CSc1nnc(-c2ccc(C)cc2)n1N)c1c(N)n(Cc2ccccc2)c(=O)[nH]c1=O	.	110	.	-11	494	.
CC1(C)CC(=O)C=C(c2cccc3c2sc2ccccc23)C1	.	101	.	2	962	.
